ABCG2 block = human ABCG2 inhibition, ABCB1 as counter-screen; Q9UNQ0; IgMXP3 cells, JC-1 efflux, flow cytometry; inhibition, % at 6.6 µM; 190,000 compounds, 0.1% hits; AID 1325;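 active = inhibition above 80%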;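 also: 0% = DMSO and 100% = nicardipine control wells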
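Times: 10 min at 25 °C | Test system: Two drug-resistant human cell lines, ABCG2 and ABCB1 | Quantity: 3 million cells/mL final, two lines in 1:1 ratio | Signal: Flow cytometry, 530 nm JC-1 signal | Dosing: Compound at 6.6 µM | Controls: Nicardipine and DMSO wells | Reagent: JC-1 as fluorescent efflux pump substrate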
WT yeast gro inh = growth inhibition of WT yeast, mitochondrial fusion screen; mitochondrial fusion phenotypic screen, WT strain; 190,000 compounds, 2.1% hits; inhibition, % at 10 µM; in the data active = inhibition above about 58%; tested in S. cerevisiae
MEKK3 PB1 HTS = modulators (inhibitors or enhancers) of MEK5 binding to human MEKK3 PB1 domain. binding response (% of control), % at 10 µM. bead-based flow cytometry, Alexa488-MEK5 binding to MEKK3; actives lie on both sides; 0 = blocked by unlabeled MEK5, 100 = vehicle. 290,000 compounds, 1.4% hits;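 active = binding response more than 3 SD above or below the average of its plate-row segment, actives on both sides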;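 also: Alexa488 bead fluorescence after subtracting the streptavidin-only scavenger bead signal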
MEKK2 WT-MEK5 = raises or lowers MEK5 binding to wildtype human MEKK2 PB1 domain. Q9Y2U5. bead flow cytometry, Alexa488-MEK5 binding to MEKK2 WT; actives lie on both sides. binding response (% of control), % at 10 µM. 290,000 compounds, 1.1% hits. AID 1531; in the data active = binding response below about 67% or above about 130%
MEKK2 mut-MEK5 = signal of MEK5 binding to mutant human MEKK2 PB1 domain. bead flow cytometry, Alexa488-MEK5 binding to MEKK2 mutant. percent response, % at 10 µM. 290,000 compounds, 0.35% hits; in the data active = percent response above about 24%, passing the limit was not always enough
ABCB1 inh = human ABCB1 inhibition, ABCG2 as counter-screen. P08183. CCRF-Adr cells, JC-1 efflux, flow cytometry. inhibition, % at 6.6 µM. 190,000 compounds, 0.067% hits; in the data active = inhibition above about 40%;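 also: 0% = vehicle and 100% = reference inhibitor; higher value means more JC-1 retained so stronger ABCB1 efflux block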
Target sequence (P08183 whole entry, looked up): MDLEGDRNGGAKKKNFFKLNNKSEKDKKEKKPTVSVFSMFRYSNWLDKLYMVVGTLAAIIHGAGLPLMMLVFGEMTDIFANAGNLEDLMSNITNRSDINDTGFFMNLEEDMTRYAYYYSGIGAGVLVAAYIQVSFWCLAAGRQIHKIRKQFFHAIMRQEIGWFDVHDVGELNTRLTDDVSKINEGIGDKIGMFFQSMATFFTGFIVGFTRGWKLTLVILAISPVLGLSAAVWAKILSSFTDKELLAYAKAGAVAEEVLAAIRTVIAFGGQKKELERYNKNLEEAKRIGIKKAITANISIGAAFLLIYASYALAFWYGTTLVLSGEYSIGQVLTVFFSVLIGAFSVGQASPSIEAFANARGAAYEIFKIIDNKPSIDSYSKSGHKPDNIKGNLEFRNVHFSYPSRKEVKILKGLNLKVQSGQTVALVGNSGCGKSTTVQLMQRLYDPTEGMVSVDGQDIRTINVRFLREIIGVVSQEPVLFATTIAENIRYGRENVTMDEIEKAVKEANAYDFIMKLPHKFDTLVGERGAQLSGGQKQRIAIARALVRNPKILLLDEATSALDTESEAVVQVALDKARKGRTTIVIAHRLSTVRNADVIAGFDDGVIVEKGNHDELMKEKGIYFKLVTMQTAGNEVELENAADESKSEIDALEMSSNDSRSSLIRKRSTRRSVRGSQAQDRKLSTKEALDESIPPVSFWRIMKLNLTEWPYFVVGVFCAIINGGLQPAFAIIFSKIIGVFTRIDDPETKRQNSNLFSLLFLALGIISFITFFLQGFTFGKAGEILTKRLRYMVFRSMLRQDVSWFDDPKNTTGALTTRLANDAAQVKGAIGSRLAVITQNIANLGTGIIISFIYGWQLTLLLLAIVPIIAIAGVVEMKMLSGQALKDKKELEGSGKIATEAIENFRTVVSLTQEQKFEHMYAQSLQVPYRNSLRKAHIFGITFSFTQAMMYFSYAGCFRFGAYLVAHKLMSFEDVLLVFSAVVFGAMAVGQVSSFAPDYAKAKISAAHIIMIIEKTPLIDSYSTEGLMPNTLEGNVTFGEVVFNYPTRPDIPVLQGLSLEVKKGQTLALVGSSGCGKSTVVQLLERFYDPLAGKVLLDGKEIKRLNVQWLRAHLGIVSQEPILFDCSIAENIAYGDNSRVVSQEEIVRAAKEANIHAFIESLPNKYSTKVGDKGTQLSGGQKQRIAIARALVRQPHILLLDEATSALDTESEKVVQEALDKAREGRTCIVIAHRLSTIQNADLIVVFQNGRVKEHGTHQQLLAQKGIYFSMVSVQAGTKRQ
* hit, by the source's call; / = no result given; [ ] = another dose, or the depositor's remark. Only some compounds are listed: those with a hit (about 3.5% of all), similar ones and a draw of the others.

SMILES	ABCG2 block	WT yeast gro inh	MEKK3 PB1 HTS	MEKK2 WT-MEK5	MEKK2 mut-MEK5	ABCB1 inh
O=C(Nc1ccc(Br)c(C(F)(F)F)c1)c1ccccc1	16.9	66.1*	103.0	106.0	0.0	/
CCOC(=O)C1=C(COC(=O)/C=C/c2cccc(OC)c2OC)NC(=O)NC1C (configuration not stated)	/	/	101.0	99.0	5.0	/
CCOC(=O)CSc1n[nH]c(-c2cccnc2)n1	2.7	95.3*	/	/	/	0.3
O=C1NC(=S)S/C1=C\c1ccc(SCc2ccco2)o1	-2.0	69.5*	101.0	102.0	2.0	0.0
Cc1ccc(SCCNC(=S)Nc2ccc(C)cc2C)cc1	3.4	69.3*	104.0	104.0	3.0	0.4
Fc1ccc(-c2csc3ncnc(N4CCc5ccccc5C4)c23)cc1	-7.6	66.5*	104.0	104.0	0.0	-0.6
CCc1ccc(OCC(=O)Nc2ccncc2)c(Br)c1	/	/	105.0	102.0	0.0	/
O=C(c1ccc(F)cc1)N(Cc1cccs1)C1CCS(=O)(=O)C1 (configuration not stated)	/	/	2.0*[inhibitor]	0.0*[inhibitor]	-18.0	/
CC1CCN(C(=O)CSc2nc3c(c(=O)n2C)SC(C)C3)CC1 (configuration not stated)	/	/	103.0	102.0	3.0	/
O=S1(=O)N=C(N(CCO)/N=C/c2ccc(Br)cc2)c2ccccc21	/	/	103.0	107.0	7.0	/
CCCCN(C(=O)c1cccc(S(=O)(=O)N2CC(C)OC(C)C2)c1)c1c(N)n(CC(C)C)c(=O)[nH]c1=O (configuration not stated)	/	/	100.0	101.0	4.0	/
Cc1ccc(C(C)NC(=O)/C(C#N)=C\c2c(C)[nH]c3ccccc23)cc1 (configuration not stated)	8.0	87.8*	105.0	106.0	4.0	0.5
Cc1cc(CN2CCN(CCC#N)CC2)c(O)c(C2(C)CCCCC2)c1	2.2	83.6*	107.0	106.0	3.0	1.5
CCCCCCn1ccc(=N)cc1	0.0	-0.6	81.0	95.0	-10.0	0.1
CCc1cc(CNC(=O)c2ccc3nc(Cc4ccc(OC)c(OC)c4)oc3c2)on1	/	/	93.0	93.0	-3.0	/
CC(C)Nc1nc(Cl)nc(NNC(=O)C(C)Oc2ccccc2)n1 (configuration not stated)	10.2	9.3	94.0	96.0	-1.0	0.6
CCCSc1cc(N2CCN(C)CC2)nc(-c2ccc(OC)cc2)n1	-1.9	94.7*	105.0	132.0	7.0	0.1
Cc1ccccc1-c1nnc(SCc2ccc(F)cc2)o1	-1.2	59.6*	83.0	87.0	-8.0	0.2
C[n+]1ccc(/C=C/c2ccccc2O)c2ccccc21	-0.9	64.6*	97.0	91.0	-2.0	-0.6
Cc1ccc(C2CC(c3cccs3)=NN2C(=O)c2ccc(Br)o2)cc1 (configuration not stated)	4.1	64.2*	100.0	86.0	-4.0	1.9
CC1(C)CC[C@]2(C(=O)O)CC[C@]3(C)C(=CCC4[C@@]5(C)CC[C@H](O)C(C)(C)C5CC[C@]43C)C2C1 (some centres not stated)	-1.8	0.0	99.0	93.0	2.0	0.4
N#CC(Sc1ccccn1)c1ccc(Cl)cc1 (configuration not stated)	3.8	73.1*	101.0	101.0	-6.0	1.1
CC/C(C)=N\Nc1nc(-c2cc3cc(OC)ccc3oc2=O)cs1	/	/	94.0	96.0	-2.0	/
CCCCCC[n+]1c(-c2ccccc2)csc1Nc1ccccc1	1.3	69.2*	99.0	107.0	6.0	0.3
COc1cc(N2CCCC2)ccc1[N+](=O)[O-]	5.9	-14.3	103.0	103.0	1.0	0.6
SMILES	ABCG2 block	WT yeast gro inh	MEKK3 PB1 HTS	MEKK2 WT-MEK5	MEKK2 mut-MEK5	ABCB1 inh
CS(=O)(=O)Nc1ccc(C2=NN(C(=O)c3ccco3)C(c3ccccc3)C2)cc1 (configuration not stated)	11.6	-14.0	97.0	97.0	-2.0	0.1
NC(=S)N/N=C/c1ccc(-c2ccc(Cl)c(Cl)c2)o1	3.4	69.4*	102.0	97.0	-1.0	-0.4
N/C(=C\C(=O)c1cc(Cl)ccc1O)C(Cl)(Cl)Cl	/	/	103.0	-3.0*	3.0	/
CN1/C(=C\C(=S)Nc2ccccc2)C(C)(C)c2ccccc21	16.4	61.2*	100.0	96.0	-1.0	0.9
CN1CCN(c2nc3c(c(=O)n(C)c(=O)n3C)n2Cc2cccc3ccccc23)CC1	0.7	-41.4	103.0	104.0	9.0	0.4
Cc1nn(C(C)C)c(C)c1CN1CCC(C(=O)Nc2cccc(-c3cccc(F)c3)c2)CC1	/	/	99.0	135.0*	9.0	/
CCCc1sc(N/N=C/c2ccccn2)nc1-c1ccc(Br)cc1	-0.4	64.8*	98.0	99.0	-2.0	-0.7
CC(C)(C)C(=O)/C(=C/c1ccncc1)n1cncn1	0.2	3.3	98.0	98.0	-1.0	0.3
O=C(CN1CCN(C(=O)c2ccco2)CC1)Nc1ccc(F)cc1F	/	/	100.0	96.0	-1.0	/
O=C1Nc2ccc(Br)cc2C1(O)c1ccccc1 (configuration not stated)	/	/	114.0	109.0	13.0	/
Cc1ccccc1OCCCSc1nc2ccccc2[nH]1	14.9	61.9*	109.0	109.0	4.0	0.8
CCOC(=O)Cc1nnc(NC(=O)CSc2nc3ccccc3[nH]2)s1	/	/	115.0	112.0	3.0	/
O=C(N/N=C/c1ccccc1OC(F)F)NC1CCCCC1	/	/	88.0	82.0	-23.0	/
CCCCCc1ccc(-c2ccc(/C=C/C(=O)O)cc2)nc1	-1.8	31.6	100.0	97.0	-2.0	-0.4
CCc1c(C)nc2ccc(Br)cc2c1SCCC#N	2.1	11.7	85.0	90.0	-4.0	1.0
Cc1ccc2oc(C(=O)NCC3CCOCC3)c(C)c2c1	/	/	109.0	108.0	11.0	/
CCCCOc1ccc(CSCCNC(=S)Nc2ccccc2)cc1	15.8	52.5	101.0	106.0	14.0	0.4
CC(=O)Nc1ccc(NC(=O)Nc2cccc(Cl)c2)cc1	/	/	107.0	110.0	11.0	/
Cc1ccc(C(C(=O)NC2CCCCC2)N(Cc2ccco2)C(=O)Cc2c[nH]c3ccccc23)o1 (configuration not stated)	1.0	70.7*	102.0	94.0	-5.0	1.0
O=C(O)c1ccc(COCC(F)(F)C(F)F)o1	5.8	16.6	101.0	104.0	6.0	0.9
CC(=O)Oc1c(C)cc(Cl)cc1C(=O)Nc1ccc([N+](=O)[O-])cc1Cl	5.6	85.2*	94.0	96.0	-4.0	0.2
CS(=O)(=O)Nc1cccc(C2=NN(C(=O)c3ccccc3)C(c3cccs3)C2)c1 (configuration not stated)	/	/	103.0	101.0	2.0	/
